# Results reported in ChEMBL document CHEMBL3580567 (J Med Chem, 2015).
# Active and inactive are the calls of the source. The rule behind the calls is not given here.
# What was measured:
# [1] = target: T1, Melatonin receptor type 1B (Homo sapiens, UniProt P49286); experiment: Agonist activity at human melatonin receptor-2 transfected in CHO cell membranes after 1 hr by GTPgammaS binding assay; assay type: functional
# T1 sequence (P49286 whole entry): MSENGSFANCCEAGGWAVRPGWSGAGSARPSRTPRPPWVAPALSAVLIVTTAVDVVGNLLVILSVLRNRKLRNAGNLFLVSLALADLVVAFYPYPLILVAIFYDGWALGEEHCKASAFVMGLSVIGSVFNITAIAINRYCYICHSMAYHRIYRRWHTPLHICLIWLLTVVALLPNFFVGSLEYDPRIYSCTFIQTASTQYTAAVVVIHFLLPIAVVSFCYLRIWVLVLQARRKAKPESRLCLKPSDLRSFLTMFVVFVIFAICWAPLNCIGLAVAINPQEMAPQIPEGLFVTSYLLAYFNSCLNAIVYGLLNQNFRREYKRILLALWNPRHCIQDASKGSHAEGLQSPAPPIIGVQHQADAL
# [2] = target: T2, Melatonin receptor type 1A (Homo sapiens, UniProt P48039); experiment: Displacement of 2-[125I]-iodomelatonin from human melatonin receptor-1 transfected in CHO cell membranes after 120 mins
# [3] = target: T1, Melatonin receptor type 1B; experiment: Displacement of 2-[125I]-iodomelatonin from human melatonin receptor-2 transfected in CHO cell membranes after 120 mins
# [4] = target: T3, Melatonin receptor type 1B (Homo sapiens) (UniProt P49286); experiment: Agonist activity at human melatonin receptor-2 transfected in CHO cell membranes after 1 hr by GTPgammaS binding assay relative to melatonin; assay type: functional
# T3 sequence (whole entry): T1 sequence (P49286 whole entry)
# Summary of the method: (§1)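 CHO membranes (20 µg/mL) stably expressing human MT1 or MT2 in 20 mM HEPES pH 7.4, 100 mM NaCl, 3 µM GDP, 3 mM MgCl2, 20 µg/mL saponin. Incubated with 0.2 nM [35S]GTPγS for 1 h at rt, then filtered. Non-specific binding defined with 10 µM GTPγS. Seven concentrations in duplicate; EC50 and Emax fitted.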
# [5] = Induction of primary neuronal stem cell differentiation derived from subgranular zone of dentate gyrus of Wistar rat hippocampus assessed as upregulation of TuJ1 expression at 10 uM incubated for 7 days followed by 48 hrs incubation in presence of serum and absence of EGF by DAPI staining-based fluorescence microscopic analysis; assay type: functional; conditions: Primary neuron
# Summary of the method: (§2)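 Neurospheres came from the SGZ of the dentate gyrus of adult male Wistar rats (8-12 weeks). They were grown in DMEM/F12 with 10 ng/mL EGF, 10 ng/mL FGF and B27. After 3 days, cultures were treated with compounds for 7 days. They were then plated on poly-L-lysine coverslips for 48 h with serum and without growth factors. Cells were immunostained for TuJ1 and MAP-2 with DAPI nuclei. Positive cells were counted by fluorescence microscopy in five NS per condition over three independent experiments. Untreated cultures gave basal values.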
# [6] = Induction of primary neuronal stem cell maturation derived from subgranular zone of dentate gyrus of Wistar rat hippocampus assessed as upregulation of MAP-2 expression at 10 uM incubated for 7 days by DAPI staining-based fluorescence microscopic analysis; assay type: functional; conditions: Primary neuron; summary of the method: as §2
# [7] = Induction of primary neuronal stem cell differentiation derived from subgranular zone of dentate gyrus of Wistar rat hippocampus assessed as upregulation of TuJ1 expression at 10 uM incubated for 7 days followed by 48 hrs incubation in presence of serum and absence of EGF by DAPI staining-based fluorescence microscopic analysis in presence of melatonin receptor antagonist luzindole; assay type: functional; conditions: Primary neuron; summary of the method: as §2
# [8] = Solubility in the water; assay type: physicochemical; conditions: buffer
# [9] = Thermodynamic solubility in phosphate buffer at pH 7.4 after 24 hrs by UV spectra analysis; assay type: physicochemical; conditions: read-out: Therm_solubility
# Summary of the method: (§3)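 Thermodynamic solubility: about 1 mg of solid was saturated in 200 µL buffer and stirred 24 h at rt at 320 rpm, then centrifuged. Supernatant was diluted with buffer-MeCN 80:20 and read by UV at its absorbance maximum. Values were quantified against a calibration line from a 10 mM DMSO stock, checked with a quality-control standard. Runs were in triplicate. The buffers were pH 7.4 phosphate 45 mM and NH4Cl for the basic pH.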
# [10] = Induction of primary neuronal stem cell maturation derived from subgranular zone of dentate gyrus of Wistar rat hippocampus assessed as upregulation of MAP-2 expression at 10 uM incubated for 7 days by DAPI staining-based fluorescence microscopic analysis in presence of melatonin receptor antagonist luzindole; assay type: functional, tissue-based; conditions: Primary neuron; summary of the method: as §2
# [11] = species: Homo sapiens; experiment: Selectivity ratio of Ki for human melatonin receptor-1 to Ki for human melatonin receptor-2
# [12] = target: T2, Melatonin receptor type 1A; experiment: Agonist activity at human melatonin receptor-1 transfected in CHO cell membranes after 1 hr by GTPgammaS binding assay relative to melatonin; assay type: functional; summary of the method: as §1
# [13] = target: T2, Melatonin receptor type 1A; experiment: Agonist activity at human melatonin receptor-1 transfected in CHO cell membranes after 1 hr by GTPgammaS binding assay; assay type: functional
# [14] = Thermodynamic solubility in NH4Cl buffer at pH 9.3 after 24 hrs by UV spectra analysis; assay type: physicochemical; conditions: read-out: Therm_solubility; summary of the method: as §3
# [15] = Thermodynamic solubility in buffer at pH 5.5 after 24 hrs by UV spectra analysis; assay type: physicochemical; conditions: read-out: Therm_solubility
# [16] = target: T4, 5-hydroxytryptamine receptor 1A (Rattus norvegicus, UniProt P19327); experiment: Displacement of [3H]8-OH DPAT from rat 5HT1A receptor expressed in CHO cells after 30 mins by liquid scintillation counting analysis; assay type: cell-based
# T4 sequence (P19327 whole entry): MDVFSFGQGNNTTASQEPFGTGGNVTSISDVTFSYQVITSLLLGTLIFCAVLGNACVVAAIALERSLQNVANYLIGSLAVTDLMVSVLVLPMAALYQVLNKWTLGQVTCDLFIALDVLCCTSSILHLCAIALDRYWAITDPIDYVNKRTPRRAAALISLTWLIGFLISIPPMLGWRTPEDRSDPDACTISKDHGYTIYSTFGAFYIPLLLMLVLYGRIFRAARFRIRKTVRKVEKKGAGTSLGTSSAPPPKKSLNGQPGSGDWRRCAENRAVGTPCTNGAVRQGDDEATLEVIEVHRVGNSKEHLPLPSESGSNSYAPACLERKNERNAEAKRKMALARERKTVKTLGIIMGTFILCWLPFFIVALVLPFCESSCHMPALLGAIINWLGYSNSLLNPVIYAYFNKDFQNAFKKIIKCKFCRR
# [17] = target: 5-hydroxytryptamine receptor 2A (Rattus norvegicus, UniProt P14842); experiment: Displacement of [3H]DOB from rat 5HT2A receptor expressed in mouse NIH/3T3 cells after 30 mins by liquid scintillation counting analysis; assay type: cell-based
# 5-hydroxytryptamine receptor 2A, sequence (P14842 whole entry): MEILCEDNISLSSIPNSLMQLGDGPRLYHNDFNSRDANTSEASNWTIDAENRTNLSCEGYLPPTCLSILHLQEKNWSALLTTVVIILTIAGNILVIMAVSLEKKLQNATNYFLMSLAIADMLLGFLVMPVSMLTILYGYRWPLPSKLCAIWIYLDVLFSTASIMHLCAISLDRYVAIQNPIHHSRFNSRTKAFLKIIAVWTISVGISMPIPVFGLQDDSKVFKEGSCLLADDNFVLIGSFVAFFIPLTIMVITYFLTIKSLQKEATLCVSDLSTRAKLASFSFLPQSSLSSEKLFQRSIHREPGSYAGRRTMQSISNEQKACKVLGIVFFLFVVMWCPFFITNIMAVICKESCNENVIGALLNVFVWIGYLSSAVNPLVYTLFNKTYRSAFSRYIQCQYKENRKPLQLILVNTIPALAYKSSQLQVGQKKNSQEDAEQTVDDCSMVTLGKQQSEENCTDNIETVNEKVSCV
# T2 sequence (P48039 whole entry): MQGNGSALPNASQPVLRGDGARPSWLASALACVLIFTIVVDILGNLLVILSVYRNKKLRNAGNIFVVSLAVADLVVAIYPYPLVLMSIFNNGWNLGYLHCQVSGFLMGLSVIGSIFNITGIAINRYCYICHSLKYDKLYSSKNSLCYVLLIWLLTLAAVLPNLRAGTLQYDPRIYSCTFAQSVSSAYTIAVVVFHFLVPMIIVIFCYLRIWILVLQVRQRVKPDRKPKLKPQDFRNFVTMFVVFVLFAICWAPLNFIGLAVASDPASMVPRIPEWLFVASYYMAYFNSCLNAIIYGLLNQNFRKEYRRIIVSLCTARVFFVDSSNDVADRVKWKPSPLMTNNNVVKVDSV
Compound,EC50 [1] [µM],Ki [2] [µM],Ki [3] [µM],Emax [4] [%],solubility thermodynamic at 24 h [9] [µM],Ratio Ki [11],Emax [12] [%],EC50 [13] [µM],other results
COc1ccc2[nH]cc(CCc3ncc(C)o3)c2c1,0.503,> 1,0.498,32,–,–,–,–,–
COc1ccc2[nH]cc(CCNC(C)=O)c2c1 [MELATONIN],–,–,–,–,6640,–,–,–,Activity [5]: Active; Activity [6]: Active; Activity [7]: inactive; solubility [8]: 400 µM; Activity [10]: inactive
COc1ccc2[nH]cc(Cc3n[nH]c(=S)o3)c2c1,> 1,> 1,0.535,–,–,–,–,–,–
C#CCNC(=O)Cc1c[nH]c2ccc(OC)cc12,0.081,0.014,0.0038,82,–,3.6,67,0.289,–
COc1ccc2[nH]cc(Cc3nc(C)no3)c2c1,0.295,0.17,0.044,48,1160,3.9,16,0.711,–
COc1ccc2[nH]cc(CCc3n[nH]c(=O)n3C)c2c1,–,> 1,> 1,–,1100,–,–,–,solubility thermodynamic at 24 h [14]: 1410 µM; solubility thermodynamic at 24 h [15]: 860 µM
CCn1c(Cc2c[nH]c3ccc(OC)cc23)n[nH]c1=S,> 1,> 1,0.22,–,–,–,–,–,–
COc1ccc2[nH]cc(CCN(C)C)c2c1 [MEBUFOTENIN],0.112,0.21,0.016,28,–,10,62,0.257,Ki [16]: 0.011 µM; Ki [17]: 0.092 µM
COc1ccc2[nH]cc(Cc3n[nH]c(=O)o3)c2c1,> 1,> 1,0.16,–,–,–,–,–,–
CC(=O)NCCc1c(Cc2ccccc2)[nH]c2ccccc12,–,–,–,–,–,–,–,–,Activity [5]: inactive
C=CCNC(=O)CCc1c[nH]c2ccc(OC)cc12,0.011,0.0025,0.00045,88,–,5.5,92,0.204,–
CCn1c(CCc2c[nH]c3ccc(OC)cc23)n[nH]c1=S,–,> 1,> 1,–,137,–,–,–,solubility thermodynamic at 24 h [14]: 208 µM; solubility thermodynamic at 24 h [15]: 131 µM
C=CCNC(=O)Cc1c[nH]c2ccc(OC)cc12,0.132,0.017,0.0049,70,–,3.5,64,0.525,–
COc1ccc2[nH]cc(CCc3nc(C)no3)c2c1,–,> 1,> 1,–,–,–,–,–,–
COc1ccc2cccc(CCNC(C)=O)c2c1 [AGOMELATINE],–,–,–,–,804,–,–,–,–
COc1ccc2[nH]cc(Cc3n[nH]c(=O)n3C)c2c1,> 1,> 1,0.56,–,–,–,–,–,–
CCNc1nnc(Cc2c[nH]c3ccc(OC)cc23)s1,0.11,> 1,0.017,35,1420,> 500,–,–,Activity [5]: Active; solubility thermodynamic at 24 h [14]: 1440 µM; solubility thermodynamic at 24 h [15]: 1720 µM
COc1ccc2[nH]cc(Cc3ncc(C)o3)c2c1,–,0.28,> 1,–,–,–,23,0.989,–
COc1ccc2[nH]cc(CCc3nnco3)c2c1,0.457,0.57,0.068,25,–,8.6,–,> 1,–
COc1ccc2[nH]cc(CCc3n[nH]c(=S)o3)c2c1,1.1,> 1,0.53,32,3460,–,–,–,solubility thermodynamic at 24 h [14]: 18700 µM; solubility thermodynamic at 24 h [15]: 907 µM
C#CCNC(=O)CCc1c[nH]c2ccc(OC)cc12,–,–,–,99,–,5,106,–,Activity [5]: Active; Activity [6]: inactive
COc1ccc2[nH]cc(Cc3nnc(C)o3)c2c1,0.071,0.21,0.016,24,970,10,–,> 1,–
